Test results as given in ChEMBL document CHEMBL1828563, “Synthesis and biological evaluation of 3-(1H-imidazol- and triazol-1-yl)-2,2-dimethyl-3-[4-(naphthalen-2-ylamino)phenyl]propyl derivatives as small molecule inhibitors of retinoic acid 4-hydroxylase (CYP26)” (J Med Chem, 2011).
Blank lines part the entries; values can stand above or below the molecule they belong to. Activity calls are given as the source filed them. No cut-off for these calls is given here.

Experiments:
Cytochrome P450 26A1 [1] = target: T1, Cytochrome P450 26A1 (Homo sapiens, UniProt O43174); test: Inhibition of human CYP26A1 assessed using [11,12-3H]ATRA as substrate by scintillation counting
T1 sequence (O43174 whole entry): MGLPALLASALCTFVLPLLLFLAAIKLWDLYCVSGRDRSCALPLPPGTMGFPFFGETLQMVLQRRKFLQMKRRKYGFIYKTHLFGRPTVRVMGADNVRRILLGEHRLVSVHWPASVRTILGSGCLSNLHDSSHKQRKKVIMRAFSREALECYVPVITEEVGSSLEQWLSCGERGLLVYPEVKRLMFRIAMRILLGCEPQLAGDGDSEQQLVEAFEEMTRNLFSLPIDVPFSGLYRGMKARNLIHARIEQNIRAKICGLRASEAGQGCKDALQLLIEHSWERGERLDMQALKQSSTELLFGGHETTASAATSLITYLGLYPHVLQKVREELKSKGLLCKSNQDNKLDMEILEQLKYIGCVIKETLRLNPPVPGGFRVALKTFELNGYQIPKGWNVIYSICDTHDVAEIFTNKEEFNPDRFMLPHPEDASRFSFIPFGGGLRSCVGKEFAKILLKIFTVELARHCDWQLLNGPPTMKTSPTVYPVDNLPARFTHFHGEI
In short: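 CYP26 source: microsomes from MCF-7 cells pretreated 24 h with ATRA to induce CYP26, isolated by differential centrifugation. 50 μg microsomal protein in 50 mM Tris pH 7.4, 150 mM KCl, 10 mM MgCl₂, 0.02% BSA, 2 mM NADPH, 10 nM ATRA plus 0.1 μCi ³H-ATRA. Inhibitor 1–1000 nM, 1 h at 37 °C. Acetonitrile quench, retinoids resolved on C18 HPLC.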

Cytochrome P450 2C9 = Cytochrome P450 2C9 (Homo sapiens, UniProt P11712); test: Inhibition of CYP2C9 in human liver microsomes; assay type: ADME, Microsome
Chain of Cytochrome P450 2C9 (P11712 whole entry): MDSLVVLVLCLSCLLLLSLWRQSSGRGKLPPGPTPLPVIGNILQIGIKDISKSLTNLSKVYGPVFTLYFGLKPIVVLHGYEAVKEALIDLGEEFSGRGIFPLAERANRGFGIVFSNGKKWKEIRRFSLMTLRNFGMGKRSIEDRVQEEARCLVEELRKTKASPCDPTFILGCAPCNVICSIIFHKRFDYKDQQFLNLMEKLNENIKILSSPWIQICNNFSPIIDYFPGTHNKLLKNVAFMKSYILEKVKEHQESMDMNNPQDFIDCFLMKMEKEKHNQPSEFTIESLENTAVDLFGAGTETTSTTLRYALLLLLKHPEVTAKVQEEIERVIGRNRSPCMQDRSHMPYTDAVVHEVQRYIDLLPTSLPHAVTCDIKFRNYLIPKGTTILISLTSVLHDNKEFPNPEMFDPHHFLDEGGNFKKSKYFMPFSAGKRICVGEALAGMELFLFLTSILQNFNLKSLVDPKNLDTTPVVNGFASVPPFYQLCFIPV

SH-SY5Y = test: Increase in CYP26A1 mRNA expression in human SH-SY5Y cells at 1 uM after 72 hrs by RT-PCR analysis in the presence of 0.1 uM all-trans-retinoic acid; assay type: functional
In short: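 SH-SY5Y cells grown in RPMI 1640 with 10% FCS and 2 mM L-glutamine. Treated 72 h with 0.1 μM ATRA plus inhibitor at 1 μM; inhibitors in ethanol diluted in medium. Total RNA reverse transcribed for TaqMan real-time PCR of CYP26A1, normalized to β-actin. Fold increase relative to cells given […]; mean ± SD, n = 6.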

[2] = Half-life in human liver microsomes; assay type: ADME, Microsome
CYP2D6 = CYP2D6 (Homo sapiens, UniProt P10635); test: Inhibition of CYP2D6 in human liver microsomes at 0.4 uM; assay type: ADME, Microsome
Chain of CYP2D6 (P10635 whole entry): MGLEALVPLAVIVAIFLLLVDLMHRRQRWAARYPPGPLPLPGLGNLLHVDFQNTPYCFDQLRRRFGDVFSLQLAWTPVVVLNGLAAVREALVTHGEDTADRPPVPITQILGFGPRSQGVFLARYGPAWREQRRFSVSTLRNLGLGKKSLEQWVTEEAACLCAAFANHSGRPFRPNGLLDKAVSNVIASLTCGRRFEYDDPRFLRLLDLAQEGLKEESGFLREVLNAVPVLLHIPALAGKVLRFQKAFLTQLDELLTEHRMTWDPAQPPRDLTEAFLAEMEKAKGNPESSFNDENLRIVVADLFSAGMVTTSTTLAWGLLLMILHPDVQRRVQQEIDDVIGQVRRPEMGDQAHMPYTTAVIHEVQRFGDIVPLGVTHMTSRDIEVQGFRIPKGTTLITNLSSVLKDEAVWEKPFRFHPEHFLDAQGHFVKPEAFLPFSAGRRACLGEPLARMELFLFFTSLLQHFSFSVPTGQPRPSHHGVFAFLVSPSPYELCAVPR

CYP3A4 = CYP3A4 (Homo sapiens, UniProt P08684); test: Inhibition of CYP3A4 in human liver microsomes at 0.4 uM; assay type: ADME, Microsome
Chain of CYP3A4 (P08684 whole entry): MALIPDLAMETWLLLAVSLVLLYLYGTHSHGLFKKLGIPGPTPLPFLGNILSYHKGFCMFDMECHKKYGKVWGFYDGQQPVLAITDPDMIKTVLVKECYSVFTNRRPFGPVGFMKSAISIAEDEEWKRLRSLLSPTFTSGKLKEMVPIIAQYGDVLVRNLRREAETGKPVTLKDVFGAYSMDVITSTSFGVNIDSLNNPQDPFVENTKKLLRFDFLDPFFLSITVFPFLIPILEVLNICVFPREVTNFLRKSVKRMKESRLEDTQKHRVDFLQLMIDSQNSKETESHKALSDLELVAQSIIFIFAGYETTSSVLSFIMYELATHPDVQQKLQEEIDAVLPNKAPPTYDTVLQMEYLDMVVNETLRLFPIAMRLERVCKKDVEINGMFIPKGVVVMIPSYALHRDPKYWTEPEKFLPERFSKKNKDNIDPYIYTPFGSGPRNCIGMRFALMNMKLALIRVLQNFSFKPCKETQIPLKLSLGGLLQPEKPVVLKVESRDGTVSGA

CYP2C9 = CYP2C9 (Homo sapiens, UniProt P11712); test: Inhibition of CYP2C9 in human liver microsomes at 0.4 uM; assay type: ADME, Microsome
Chain of CYP2C9 (P11712 whole entry): as the sequence (P11712 whole entry) above

CYP1A2 = target: T2, CYP1A2 (Homo sapiens, UniProt P05177); test: Inhibition of CYP1A2 in human liver microsomes at 0.4 uM; assay type: ADME, Microsome
T2 sequence (P05177 whole entry): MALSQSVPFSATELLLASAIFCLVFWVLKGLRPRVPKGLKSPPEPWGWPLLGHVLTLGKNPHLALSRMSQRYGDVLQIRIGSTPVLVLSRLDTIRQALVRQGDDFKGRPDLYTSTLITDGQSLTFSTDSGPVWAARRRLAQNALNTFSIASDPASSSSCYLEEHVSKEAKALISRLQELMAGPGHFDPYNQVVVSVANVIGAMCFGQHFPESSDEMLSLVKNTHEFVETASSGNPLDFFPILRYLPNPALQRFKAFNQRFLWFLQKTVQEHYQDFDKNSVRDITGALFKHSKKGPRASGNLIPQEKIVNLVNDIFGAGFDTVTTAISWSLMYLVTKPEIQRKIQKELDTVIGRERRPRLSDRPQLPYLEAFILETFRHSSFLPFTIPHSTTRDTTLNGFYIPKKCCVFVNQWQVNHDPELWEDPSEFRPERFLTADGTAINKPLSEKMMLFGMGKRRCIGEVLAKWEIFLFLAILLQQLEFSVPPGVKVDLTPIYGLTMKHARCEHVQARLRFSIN

CYP2C19 = CYP2C19 (Homo sapiens, UniProt P33261); test: Inhibition of CYP2C19 in human liver microsomes at 0.4 uM; assay type: ADME, Microsome
Chain of CYP2C19 (P33261 whole entry): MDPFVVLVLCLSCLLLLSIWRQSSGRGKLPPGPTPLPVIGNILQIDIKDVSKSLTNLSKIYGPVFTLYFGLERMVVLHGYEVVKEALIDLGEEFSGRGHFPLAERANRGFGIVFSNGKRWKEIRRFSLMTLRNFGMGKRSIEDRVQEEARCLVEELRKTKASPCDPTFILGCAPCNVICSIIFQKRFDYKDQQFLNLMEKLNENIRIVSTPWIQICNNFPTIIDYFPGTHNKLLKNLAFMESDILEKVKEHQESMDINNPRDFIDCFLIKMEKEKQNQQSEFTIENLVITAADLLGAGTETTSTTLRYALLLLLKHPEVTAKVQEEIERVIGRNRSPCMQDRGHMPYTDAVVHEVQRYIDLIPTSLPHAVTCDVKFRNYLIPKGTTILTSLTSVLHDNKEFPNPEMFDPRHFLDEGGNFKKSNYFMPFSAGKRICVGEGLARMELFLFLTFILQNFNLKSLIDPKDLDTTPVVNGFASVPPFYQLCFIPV

Cytochrome P450 3A4 = Cytochrome P450 3A4 (Homo sapiens, UniProt P08684); test: Inhibition of CYP3A4 in human liver microsomes; assay type: ADME, Microsome
Chain of Cytochrome P450 3A4 (P08684 whole entry): as the sequence (P08684 whole entry) above

Cytochrome P450 1A2 = target: T3, Cytochrome P450 1A2 (Homo sapiens, UniProt P05177); test: Inhibition of CYP1A2 in human liver microsomes; assay type: ADME, Microsome
T3 sequence (P05177 whole entry): T2 sequence (P05177 whole entry)

Cytochrome P450 2D6 = Cytochrome P450 2D6 (Homo sapiens, UniProt P10635); test: Inhibition of CYP2D6 in human liver microsomes; assay type: ADME, Microsome
Chain of Cytochrome P450 2D6 (P10635 whole entry): as the sequence (P10635 whole entry) above

Cytochrome P450 2C19 = Cytochrome P450 2C19 (Homo sapiens, UniProt P33261); test: Inhibition of CYP2C19 in human liver microsomes; assay type: ADME, Microsome
Chain of Cytochrome P450 2C19 (P33261 whole entry): as the sequence (P33261 whole entry) above

Cytochrome P450 26A1 [3] = target: T1, Cytochrome P450 26A1; test: Inhibition of CYP26 in human MCF-7 cell microsomes

Compound: CC(C)(C(=O)O)C(c1ccc(Nc2ccc3ccccc3c2)cc1)n1cncn1 (stereo unspecified)
IC50 (Cytochrome P450 26A1 [1]): > 1000 nM

Compound: CNC(=O)C(C)(C)C(c1ccc(Nc2ccc3ccccc3c2)cc1)n1cncn1 (stereo unspecified)
IC50 (Cytochrome P450 26A1 [1]): 350 nM

Compound: CC(C)(C(=O)O)C(c1ccc(Nc2ccc3ccccc3c2)cc1)n1ccnc1 (stereo unspecified)
IC50 (Cytochrome P450 26A1 [1]): 300 nM

Compound: CC(C)(C(=O)OCc1ccccc1)C(c1ccc(Nc2ccc3ccccc3c2)cc1)n1ccnc1 (stereo unspecified)
IC50 (Cytochrome P450 26A1 [1]): 400 nM

Compound: CC(C)OC(=O)C(C)(C)C(c1ccc(Nc2ccc3ccccc3c2)cc1)n1ccnc1 (stereo unspecified)
IC50 (Cytochrome P450 26A1 [1]): 290 nM

Compound: COC(=O)C(C)(C)C(c1ccc(Nc2ccc3ccccc3c2)cc1)n1ccnc1 (stereo unspecified)
IC50 (Cytochrome P450 2C9): 8000 nM
Activity (SH-SY5Y): Active
half-life [2]: 5.02 h

Compound: C[C@H]([C@@H](c1ccc(Nc2nc3ccccc3s2)cc1)n1ccnc1)N(C)C
IC50 (Cytochrome P450 2C9): 11000 nM

Compound: c1ccc(C(c2ccc(Nc3ccc4ccccc4c3)cc2)n2ccnc2)cc1 (stereo unspecified)
IC50 (Cytochrome P450 26A1 [1]): 500 nM

Compound: CCCCCOC(=O)C(C)(C)C(c1ccc(Nc2ccc3ccccc3c2)cc1)n1ccnc1 (stereo unspecified)
IC50 (Cytochrome P450 26A1 [1]): 140 nM

Compound: CCCCOC(=O)C(C)(C)C(c1ccc(Nc2ccc3ccccc3c2)cc1)n1ccnc1 (stereo unspecified)
IC50 (Cytochrome P450 26A1 [1]): 200 nM

Continued, in another order:

inhibition at 0.4 µM (CYP2D6): 13%
inhibition at 0.4 µM (CYP3A4): 86%
inhibition at 0.4 µM (CYP2C9): 45%
IC50 (Cytochrome P450 26A1 [1]): 12 nM
inhibition at 0.4 µM (CYP1A2): 15%
inhibition at 0.4 µM (CYP2C19): 14%
Compound: CNC(=O)C(C)(C)C(c1ccc(Nc2ccc3ccccc3c2)cc1)n1ccnc1 (stereo unspecified)
Activity (SH-SY5Y): Active

IC50 (Cytochrome P450 3A4): 330 nM
IC50 (Cytochrome P450 2C9): 21400 nM
IC50 (Cytochrome P450 1A2): 10900 nM
inhibition at 0.4 µM (CYP2D6): -2%
inhibition at 0.4 µM (CYP3A4): 22%
inhibition at 0.4 µM (CYP2C9): 38%
IC50 (Cytochrome P450 26A1 [1]): 0.35 nM
IC50 (Cytochrome P450 2D6): 1800 nM
IC50 (Cytochrome P450 2C19): 3140 nM
inhibition at 0.4 µM (CYP1A2): 10%
IC50 (Cytochrome P450 26A1 [3]): 0.3 nM
half-life [2]: 3.73 h
inhibition at 0.4 µM (CYP2C19): 16%
Compound: COC(=O)C(C)(C)C(c1ccc(Nc2ccc3ccccc3c2)cc1)n1cncn1 (stereo unspecified)
fold change (FC) (SH-SY5Y): 5.2

inhibition at 0.4 µM (CYP2D6): 29%
inhibition at 0.4 µM (CYP3A4): 95%
inhibition at 0.4 µM (CYP2C9): 52%
IC50 (Cytochrome P450 26A1 [1]): 75 nM
inhibition at 0.4 µM (CYP1A2): 11%
inhibition at 0.4 µM (CYP2C19): 21%
Compound: CN(C)C(=O)C(C)(C)C(c1ccc(Nc2ccc3ccccc3c2)cc1)n1ccnc1 (stereo unspecified)

IC50 (Cytochrome P450 26A1 [1]): 120 nM
Compound: CC(C)NC(=O)C(C)(C)C(c1ccc(Nc2ccc3ccccc3c2)cc1)n1ccnc1 (stereo unspecified)

IC50 (Cytochrome P450 26A1 [1]): 50 nM
Compound: CC(C)(C(N)=O)C(c1ccc(Nc2ccc3ccccc3c2)cc1)n1ccnc1 (stereo unspecified)
fold change (FC) (SH-SY5Y): 4.1

inhibition at 0.4 µM (CYP2D6): 15%
inhibition at 0.4 µM (CYP3A4): 61%
inhibition at 0.4 µM (CYP2C9): 43%
IC50 (Cytochrome P450 26A1 [1]): 0.35 nM
inhibition at 0.4 µM (CYP1A2): 20%
inhibition at 0.4 µM (CYP2C19): 30%
Compound: CCOC(=O)C(C)(C)C(c1ccc(Nc2ccc3ccccc3c2)cc1)n1ccnc1 (stereo unspecified)
fold change (FC) (SH-SY5Y): 5.8

IC50 (Cytochrome P450 26A1 [1]): 40 nM
Compound: COc1ccc2cc(Nc3ccc(C(n4ccnc4)C(C)(C)CO)cc3)ccc2c1 (stereo unspecified)
fold change (FC) (SH-SY5Y): 3.7
